Results as given in ChEMBL document CHEMBL3352188, “Synthesis, antimicrobial and molecular docking studies of enantiomerically pure N-alkylated β-amino alcohols from phenylpropanolamines” (2014).

Legend:
Malassezia pachydermatis [1] = assay: Fungicidal activity against Malassezia pachydermatis after 48 to 72 hrs by two fold dilution method; assay type: functional
Shigella flexneri [2] = assay: Bactericidal activity against Shigella flexneri MTCC 1457 after 24 hrs by two fold dilution method; assay type: functional; conditions: MTCC 1457, 24 h
In short: (§1)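 Tubes held 5 mL MHB with two-fold dilutions from 1000 to 7.81 µg/mL and were inoculated with 5 × 10^5 to 1 × 10^6 cells in 0.1 mL MHB, incubated without shaking. Turbidity was checked at 20 h, tubes vortexed and re-incubated 4 h.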

Pseudomonas aeruginosa [3] = assay: Antimicrobial activity against Pseudomonas aeruginosa MTCC 741 at 1 mg/disc after 24 hrs by disc diffusion assay; assay type: functional
In short: (§2)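 Disc diffusion on Mueller Hinton agar. Inoculum was grown in MHB for 24 h at 37 °C, swabbed onto the plates and dried for 10 min. Discs with 1 mg compound were left 30 min at room temperature for diffusion, then incubated at 37 °C for 24 h. Inhibition zone was read in mm; run twice. Solvent was the negative control, streptomycin the positive control.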

Shigella flexneri [4] = assay: Antimicrobial activity against Shigella flexneri MTCC 1457 after 24 hrs by two fold dilution method; assay type: functional; conditions: MTCC 1457, 24 h
In short: (§3)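 Broth two-fold serial dilution in 96-well plates from 1000 to 7.81 µg/mL, compound in DMSO (2%). Inoculum was grown in MHB for 24 h at 37 °C; plates were incubated 24 h at 37 °C. 5 µL of broth was spotted onto MHA; MIC was the lowest concentration with no visible growth on agar. Streptomycin was the positive control.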

Proteus vulgaris [5] = assay: Antimicrobial activity against Proteus vulgaris MTCC 1771 at 1 mg/disc after 24 hrs by disc diffusion assay; assay type: functional; in short: as §2
Staphylococcus aureus [6] = assay: Antimicrobial activity against […] Staphylococcus aureus MTCC 96 at 1 mg/disc after 24 hrs by disc diffusion assay; assay type: functional; in short: as §2
Staphylococcus aureus [7] = assay: Antimicrobial activity against methicillin-resistant Staphylococcus aureus MTCC 96 after 24 hrs by two fold dilution method; assay type: functional; conditions: MTCC 96, 24 h; in short: as §3
Klebsiella pneumoniae [8] = assay: Bactericidal activity against Klebsiella pneumoniae MTCC 109 after 24 hrs by two fold dilution method; assay type: functional; conditions: MTCC 109, 24 h; in short: as §1
Candida albicans [9] = assay: Fungicidal activity against Candida albicans MTCC 227 after 48 to 72 hrs by two fold dilution method; assay type: functional
Salmonella typhimurium [10] = assay: Antimicrobial activity against Salmonella typhimurium MTCC 1251 after 24 hrs by two fold dilution method; assay type: functional, Salmonella enterica subsp. enterica serovar Typhimurium; conditions: Salmonella enterica, MTCC 1251, 24 h; in short: as §3
[11] = test system: Salmonella enterica subsp. enterica serovar Paratyphi B; assay: Antimicrobial activity against Salmonella paratyphi B at 1 mg/disc after 24 hrs by disc diffusion assay; assay type: functional; in short: as §2
Pseudomonas aeruginosa [12] = assay: Antimicrobial activity against Pseudomonas aeruginosa MTCC 741 after 24 hrs by two fold dilution method; assay type: functional; conditions: MTCC 741, 24 h; in short: as §3
Klebsiella aerogenes [13] = assay: Antimicrobial activity against Enterobacter aerogenes MTCC 111 at 1 mg/disc after 24 hrs by disc diffusion assay; assay type: functional; in short: as §2
Shigella flexneri [14] = assay: Antimicrobial activity against Shigella flexneri MTCC 1457 at 1 mg/disc after 24 hrs by disc diffusion assay; assay type: functional; in short: as §2
Klebsiella aerogenes [15] = assay: Bactericidal activity against Enterobacter aerogenes MTCC 111 after 24 hrs by two fold dilution method; assay type: functional; conditions: MTCC 111, 24 h; in short: as §1
Proteus vulgaris [16] = assay: Antimicrobial activity against Proteus vulgaris MTCC 1771 after 24 hrs by two fold dilution method; assay type: functional; conditions: MTCC 1771, 24 h; in short: as §3
Candida albicans [17] = assay: Antimicrobial activity against Candida albicans MTCC 227 at 1 mg/disc after 24 hrs by disc diffusion assay; assay type: functional
Klebsiella pneumoniae [18] = assay: Antimicrobial activity against Klebsiella pneumoniae MTCC 109 at 1 mg/disc after 24 hrs by disc diffusion assay; assay type: functional; in short: as §2
Salmonella typhimurium [19] = assay: Antimicrobial activity against Salmonella typhimurium MTCC 1251 at 1 mg/disc after 24 hrs by disc diffusion assay; assay type: functional, Salmonella enterica subsp. enterica serovar Typhimurium; in short: as §2
Salmonella typhimurium [20] = assay: Bactericidal activity against Salmonella typhimurium MTCC 1251 after 24 hrs by two fold dilution method; assay type: functional, Salmonella enterica subsp. enterica serovar Typhimurium; conditions: Salmonella enterica, MTCC 1251, 24 h; in short: as §1
Pseudomonas aeruginosa [21] = assay: Bactericidal activity against Pseudomonas aeruginosa MTCC 741 after 24 hrs by two fold dilution method; assay type: functional; conditions: MTCC 741, 24 h; in short: as §1
[22] = test system: Salmonella enterica subsp. enterica serovar Paratyphi B; assay: Antimicrobial activity against Salmonella paratyphi B after 24 hrs by two fold dilution method; assay type: functional; in short: as §3
Klebsiella pneumoniae [23] = assay: Antimicrobial activity against Klebsiella pneumoniae MTCC 109 after 24 hrs by two fold dilution method; assay type: functional; conditions: MTCC 109, 24 h; in short: as §3
Bacillus subtilis [24] = assay: Antimicrobial activity against Bacillus subtilis MTCC 441 after 24 hrs by two fold dilution method; assay type: functional; conditions: MTCC 441, 24 h; in short: as §3
Malassezia pachydermatis [25] = assay: Antimicrobial activity against Malassezia pachydermatis at 1 mg/disc after 24 hrs by disc diffusion assay; assay type: functional
Klebsiella aerogenes [26] = assay: Antimicrobial activity against Enterobacter aerogenes MTCC 111 after 24 hrs by two fold dilution method; assay type: functional; conditions: MTCC 111, 24 h; in short: as §3
Micrococcus luteus [27] = assay: Antimicrobial activity against Micrococcus luteus MTCC 106 at 1 mg/disc after 24 hrs by disc diffusion assay; assay type: functional; in short: as §2
Micrococcus luteus [28] = assay: Bactericidal activity against Micrococcus luteus MTCC 106 after 24 hrs by two fold dilution method; assay type: functional; conditions: MTCC 106, 24 h; in short: as §1
Proteus vulgaris [29] = assay: Bactericidal activity against Proteus vulgaris MTCC 1771 after 24 hrs by two fold dilution method; assay type: functional; conditions: MTCC 1771, 24 h; in short: as §1
Staphylococcus aureus [30] = assay: Antimicrobial activity against Staphylococcus aureus MTCC 96 at 1 mg/disc after 24 hrs by disc diffusion assay; assay type: functional; in short: as §2
Staphylococcus aureus [31] = assay: Bactericidal activity against methicillin-resistant Staphylococcus aureus MTCC 96 after 24 hrs by two fold dilution method; assay type: functional; conditions: MTCC 96, 24 h; in short: as §1
[32] = test system: Salmonella enterica subsp. enterica serovar Paratyphi B; assay: Bactericidal activity against Salmonella paratyphi B after 24 hrs by two fold dilution method; assay type: functional; in short: as §1
Bacillus subtilis [33] = assay: Antimicrobial activity against Bacillus subtilis MTCC 441 at 1 mg/disc after 24 hrs by disc diffusion assay; assay type: functional; in short: as §2
Staphylococcus aureus [34] = assay: Antimicrobial activity against Staphylococcus aureus MTCC 96 after 24 hrs by two fold dilution method; assay type: functional; conditions: MTCC 96, 24 h; in short: as §3
Malassezia pachydermatis [35] = assay: Antimicrobial activity against Malassezia pachydermatis after 48 to 72 hrs by two fold dilution method; assay type: functional
In short: (§4)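 Yeast was grown in Sabouraud dextrose broth at 28 °C for 48 h and tested per CLSI reference methods. Two-fold serial dilutions from 1000 to 7.81 µg/mL, compound in DMSO (2%), in 96-well plates, incubated 48–72 h at 28 °C. MIC was the lowest concentration with no visible fungal growth. Ketoconazole was the positive control.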

Candida albicans [36] = assay: Antimicrobial activity against Candida albicans MTCC 227 after 48 to 72 hrs by two fold dilution method; assay type: functional; in short: as §4
Micrococcus luteus [37] = assay: Antimicrobial activity against Micrococcus luteus MTCC 106 after 24 hrs by two fold dilution method; assay type: functional; conditions: MTCC 106, 24 h; in short: as §3
Staphylococcus aureus [38] = assay: Bactericidal activity against Staphylococcus aureus MTCC 96 after 24 hrs by two fold dilution method; assay type: functional; conditions: MTCC 96, 24 h; in short: as §1
Bacillus subtilis [39] = assay: Bactericidal activity against Bacillus subtilis MTCC 441 after 24 hrs by two fold dilution method; assay type: functional; conditions: MTCC 441, 24 h; in short: as §1

Structure (SMILES)	MFC (Malassezia pachydermatis [1])	MBC (Shigella flexneri [2])	inhibition zone (IZ) (Pseudomonas aeruginosa [3])	MIC (Shigella flexneri [4])	inhibition zone (IZ) (Proteus vulgaris [5])	inhibition zone (IZ) (Staphylococcus aureus [6])	MIC (Staphylococcus aureus [7])	MBC (Klebsiella pneumoniae [8])	MFC (Candida albicans [9])	MIC (Salmonella typhimurium [10])	inhibition zone (IZ) [11]	MIC (Pseudomonas aeruginosa [12])	inhibition zone (IZ) (Klebsiella aerogenes [13])	inhibition zone (IZ) (Shigella flexneri [14])	MBC (Klebsiella aerogenes [15])	MIC (Proteus vulgaris [16])	inhibition zone (IZ) (Candida albicans [17])	inhibition zone (IZ) (Klebsiella pneumoniae [18])	inhibition zone (IZ) (Salmonella typhimurium [19])	MBC (Salmonella typhimurium [20])	other results
CC[C@H](N[C@H](C)[C@@H](O)c1ccccc1)c1ccccc1.Cl	31.2 µg/mL	62.5 µg/mL	16 mm	31.2 µg/mL	20 mm	22 mm	31.2 µg/mL	62.5 µg/mL	31.2 µg/mL	62.5 µg/mL	20 mm	62.5 µg/mL	20 mm	20 mm	31.2 µg/mL	31.2 µg/mL	20 mm	24 mm	19 mm	62.5 µg/mL	MBC (Pseudomonas aeruginosa [21]): 125 µg/mL; MIC [22]: 62.5 µg/mL; MIC (Klebsiella pneumoniae [23]): 31.2 µg/mL; MIC (Bacillus subtilis [24]): 31.2 µg/mL; inhibition zone (IZ) (Malassezia pachydermatis [25]): 22 mm; MIC (Klebsiella aerogenes [26]): 31.2 µg/mL; inhibition zone (IZ) (Micrococcus luteus [27]): 23 mm; MBC (Micrococcus luteus [28]): 31.2 µg/mL; MBC (Proteus vulgaris [29]): 62.5 µg/mL; inhibition zone (IZ) (Staphylococcus aureus [30]): 24 mm; MBC (Staphylococcus aureus [31]): 31.2 µg/mL; MBC [32]: 62.5 µg/mL; inhibition zone (IZ) (Bacillus subtilis [33]): 22 mm; MIC (Staphylococcus aureus [34]): 15.6 µg/mL; MIC (Malassezia pachydermatis [35]): 31.2 µg/mL; MIC (Candida albicans [36]): 31.2 µg/mL; MIC (Micrococcus luteus [37]): 31.2 µg/mL; MBC (Staphylococcus aureus [38]): 31.2 µg/mL; MBC (Bacillus subtilis [39]): 62.5 µg/mL
COc1ccc([C@@H](C)N[C@@H](C)[C@H](O)c2ccccc2)cc1.Cl	62.5 µg/mL	31.2 µg/mL	15 mm	31.2 µg/mL	17 mm	15 mm	125 µg/mL	125 µg/mL	62.5 µg/mL	250 µg/mL	16 mm	125 µg/mL	14 mm	18 mm	125 µg/mL	62.5 µg/mL	17 mm	18 mm	13 mm	500 µg/mL	MBC (Pseudomonas aeruginosa [21]): 250 µg/mL; MIC [22]: 125 µg/mL; MIC (Klebsiella pneumoniae [23]): 62.5 µg/mL; MIC (Bacillus subtilis [24]): 125 µg/mL; inhibition zone (IZ) (Malassezia pachydermatis [25]): 18 mm; MIC (Klebsiella aerogenes [26]): 125 µg/mL; inhibition zone (IZ) (Micrococcus luteus [27]): 15 mm; MBC (Micrococcus luteus [28]): 250 µg/mL; MBC (Proteus vulgaris [29]): 62.5 µg/mL; inhibition zone (IZ) (Staphylococcus aureus [30]): 15 mm; MBC (Staphylococcus aureus [31]): 250 µg/mL; MBC [32]: 125 µg/mL; inhibition zone (IZ) (Bacillus subtilis [33]): 14 mm; MIC (Staphylococcus aureus [34]): 125 µg/mL; MIC (Malassezia pachydermatis [35]): 62.5 µg/mL; MIC (Candida albicans [36]): 62.5 µg/mL; MIC (Micrococcus luteus [37]): 125 µg/mL; MBC (Staphylococcus aureus [38]): 250 µg/mL; MBC (Bacillus subtilis [39]): 250 µg/mL
